For 1 compound, Activity results are on record in ChEMBL document CHEMBL4813940, “Design, synthesis and biological evaluation of novel benzoxaborole derivatives as potent PDE4 inhibitors for topical treatment of atopic dermatitis” (Eur J Med Chem, 2021).

The nature of data set [1]: Phototoxicity in albino guinea pig assessed as infiltration of inflammatory cells at 10 mg/kg topical treatment irradiated with 4.2 mw/cm2 UVA for 40 mins and measured after 24 hrs day of light irradiation by H and E staining based microscopic analysis. The data set is classed as organism-based, Cavia porcellus. The settings on record: in vivo, topical_or_ocular, in the assay text read “72 hrs” for “24 hrs”. The gist of the method: (§1)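 Albino guinea pigs (250–300 g) were randomized into 5 groups. Four 2 cm × 2 cm depilated areas beside the spine were prepared 24 h before dosing, and 0.2 mL of test substance was applied. Animals were restrained and exposed to UVA for 40 min. Erythema, eschar and oedema were scored visually at 1, 24, 48 and 72 h. Skin taken at 72 h was formalin-fixed, H&E-stained and read by a pathologist.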

A short description of data set [2]: Phototoxicity in albino guinea pig assessed as erythema and edema topical treatment irradiated with 4.2 mw/cm2 UVA for 40 mins and measured after 72 hrs day of light irradiation by H and E staining based microscopic analysis. As to conditions: topical_or_ocular. More on the design: species or system Cavia porcellus. The gist of the method: as §1
Data set [3] in a line: Phototoxicity in albino guinea pig assessed as necrosis at 10 mg/kg topical treatment irradiated with 4.2 mw/cm2 UVA for 40 mins and measured after 24 hrs day of light irradiation by H and E staining based microscopic analysis. The settings on record: in vivo, topical_or_ocular, in the assay text read “72 hrs” for “24 hrs”. The data set is classed as organism-based, Cavia porcellus. Put shortly:
as §1

Data set [4] can be described thus: Phototoxicity in albino guinea pig assessed as erythema and edema topical treatment irradiated with 4.2 mw/cm2 UVA for 40 mins and measured after 24 hrs day of light irradiation by H and E staining based microscopic analysis. Also noted: species or system Cavia porcellus. The settings on record: topical_or_ocular. The gist of the method: as §1

For `COc1c2occc2cc2ccc(=O)oc12` [METHOXSALEN], the Activity result is given as “Toxic” in data set [1], “Non-Toxic” in data set [2], “Toxic” in data set [3] and “Toxic” in data set [4].
